{"source": "paper PMC10840808", "about": "(Molecular cancer therapeutics, 2024)", "key": {"NANOG": {"target": "NANOG (Homo sapiens, UniProt Q9H9S0)", "sequence (Q9H9S0 whole entry)": "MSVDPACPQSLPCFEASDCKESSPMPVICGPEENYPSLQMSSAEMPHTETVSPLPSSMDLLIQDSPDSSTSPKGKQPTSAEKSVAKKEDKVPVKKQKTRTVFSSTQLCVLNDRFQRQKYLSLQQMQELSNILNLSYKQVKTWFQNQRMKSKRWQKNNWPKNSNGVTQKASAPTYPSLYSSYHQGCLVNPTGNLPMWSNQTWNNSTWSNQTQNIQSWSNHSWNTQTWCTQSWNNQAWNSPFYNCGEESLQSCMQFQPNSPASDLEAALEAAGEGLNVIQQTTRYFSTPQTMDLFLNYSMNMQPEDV", "test": "Surface plasmon resonance", "assay_type": "binding", "method_in_brief": "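Purified active NANOG at 50 μg/mL in 10 mM sodium acetate pH 4.5 was amine-coupled (EDC/NHS, ethanolamine block) to a CM5 chip, targeting 5000 RU, with an unmodified reference cell. Runs used Biacore S200 at 25°C, 1% DMSO/1x PBS-P+ at 30 μL/min. Peptide series: ≥5 concentrations, 100 nM–100 μM, plus repeat and zero. Association 180 s, dissociation 600 s, glycine pH 2.5 regeneration. KD by 1:1 Langmuir kinetics.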"}, "MDA-MB-231 cells [1]": {"test_system": "MDA-MB-231 cells", "test": "qPCR gene expression", "assay_type": "cell-based", "conditions": "for expression of NANOG target genes (FABP5, POSTN, NRP2, PIN1, TAGLN) / expression of epithelial cell markers cytokeratin 18 and 19 (KRT18 and KRT19): MDA-MB-231, 7 days of treatment, n=3; for expression of NANOG target genes (FABP5, POSTN, NRP2, PIN1, TAGLN): compared to vehicle or aScr-pep", "method_in_brief": "(§1)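 Cells were treated for 7 days with test peptide, cytosolic-tail peptide alone, scrambled peptide or vehicle, then analysed by real-time qPCR for NANOG-regulated and keratin genes. CT values were normalized to GAPDH, and dissociation curves checked primer fidelity. n=3 independent experiments, each in technical triplicate; one-way ANOVA.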"}, "FAK": {"target": "FAK (Homo sapiens, UniProt Q05397)", "sequence (Q05397 whole entry)": "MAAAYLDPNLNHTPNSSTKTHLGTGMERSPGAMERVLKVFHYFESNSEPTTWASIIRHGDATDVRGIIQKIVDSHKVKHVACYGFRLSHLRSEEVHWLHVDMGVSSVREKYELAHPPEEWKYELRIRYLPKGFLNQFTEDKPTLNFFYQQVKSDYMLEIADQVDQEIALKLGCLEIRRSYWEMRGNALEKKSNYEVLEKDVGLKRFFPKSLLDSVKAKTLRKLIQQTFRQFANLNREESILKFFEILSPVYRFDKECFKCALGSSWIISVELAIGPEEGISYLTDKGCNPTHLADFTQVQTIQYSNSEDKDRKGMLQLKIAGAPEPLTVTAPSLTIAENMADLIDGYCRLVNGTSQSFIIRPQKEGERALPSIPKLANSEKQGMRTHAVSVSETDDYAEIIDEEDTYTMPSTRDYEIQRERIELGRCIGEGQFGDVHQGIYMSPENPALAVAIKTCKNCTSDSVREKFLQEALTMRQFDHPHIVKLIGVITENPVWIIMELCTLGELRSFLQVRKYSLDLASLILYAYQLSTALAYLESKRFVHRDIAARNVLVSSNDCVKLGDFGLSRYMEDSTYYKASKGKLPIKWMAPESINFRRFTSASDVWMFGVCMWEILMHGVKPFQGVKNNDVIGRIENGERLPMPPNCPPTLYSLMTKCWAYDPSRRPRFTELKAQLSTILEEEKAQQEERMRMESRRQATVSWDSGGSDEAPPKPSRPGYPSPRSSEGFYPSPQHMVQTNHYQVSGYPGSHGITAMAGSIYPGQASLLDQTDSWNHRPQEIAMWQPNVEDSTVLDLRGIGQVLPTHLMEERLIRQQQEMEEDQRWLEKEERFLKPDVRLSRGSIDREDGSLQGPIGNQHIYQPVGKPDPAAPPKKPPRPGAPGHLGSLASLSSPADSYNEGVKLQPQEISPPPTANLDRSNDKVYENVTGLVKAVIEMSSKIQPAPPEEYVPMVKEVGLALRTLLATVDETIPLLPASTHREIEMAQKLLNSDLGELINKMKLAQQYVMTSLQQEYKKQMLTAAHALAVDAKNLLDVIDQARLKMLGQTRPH", "test": "Surface plasmon resonance", "assay_type": "binding", "method_in_brief": "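Biacore S200 at 25°C, with running buffer 1% DMSO/1x PBS-P+ (filtered, degassed) at 30 μL/min. FAK at 20 μg/mL in 10 mM sodium acetate pH 5.0 was amine-coupled to a CM5 chip, targeting 5000 RU, with unmodified flow cell 1 as reference. Peptide analyte: ≥5 concentrations (100 nM–100 μM) plus a repeat and a blank, multi-cycle. Association 180 s, dissociation 600 s. Regeneration with 10 mM glycine pH 2.5 for 30 s. KD from 1:1 Langmuir fit.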"}, "MDA-MB-231 cells [2]": {"test_system": "MDA-MB-231 cells", "test": "CellTiter-Glo proliferation", "assay_type": "cell-based", "conditions": "MDA-MB-231, increasing concentrations, 72 h", "method_in_brief": "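MDA-MB-231 cells, grown in DMEM with 1 mM sodium pyruvate and 10% heat-inactivated FCS at 37°C and 5% CO₂, were seeded at 1,000 cells/well. They were exposed for 72 h to Antp peptide alone, test peptide or vehicle (1% DMSO in PBS). Cells were lysed with CellTiter-Glo at day 0 and at 72 h, shaken 10 min in the dark, and luminescence was read. Fold change = 72 h value / day 0 value per group.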"}, "MCF7": {"test_system": "MCF7", "test": "Tumorsphere-initiation frequency, extreme limiting-dilution assay", "assay_type": "cell-based", "conditions": "MCF7 luminal breast cancer cell line, ELDA, aScr-pep vs aCx26-pep", "method_in_brief": "(§2)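 Cells were treated with vehicle, Antp alone, Antp-tagged scrambled peptide or test peptide. They were plated in duplicate rows at serial dilutions of 1–20 cells/well, one 96-well plate per condition. Medium was serum-free DMEM with 20 ng/ml bFGF, 10 ng/ml EGF, 2% B27 and 10 μg/ml insulin. After 2 weeks, wells were scored sphere-positive or negative by phase-contrast microscopy. Stem-cell frequency was computed by extreme limiting dilution analysis.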"}, "[3]": {"test_system": "MCF7 luminal breast cancer cells", "test": "qPCR gene expression", "assay_type": "cell-based", "conditions": "MCF7, 7 days of treatment, n=3", "method_in_brief": "as §1"}, "HCC70 cells [4]": {"test_system": "HCC70 cells", "test": "Subcellular fractionation and immunoblotting for FAK and NANOG", "assay_type": "cell-based", "conditions": "HCC70, 10 μM, 48 h, immunoblot", "method_in_brief": "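15×10⁶ HCC70 cells per 15 cm dish were treated 48 h with 10 μM peptide or 1% DMSO vehicle. A commercial kit gave membrane, cytoplasmic and nuclear fractions. 25 μg per fraction was run on 12% SDS-PAGE and transferred to PVDF. Blots were probed for FAK and NANOG, with HRP secondary 3 h at room temperature. Rhodamine anti-actin and Lamin A/C served as loading controls.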"}, "HCC70 cells [5]": {"test_system": "HCC70 cells", "test": "qPCR gene expression", "assay_type": "cell-based", "conditions": "HCC70, 10 μM, 7 day treatment, compared to aScr-pep", "method_in_brief": "as §1"}, "MDA-MB-468": {"test_system": "MDA-MB-468", "test": "Tumorsphere-initiation frequency, extreme limiting-dilution assay", "assay_type": "cell-based", "conditions": "MDA-MB-468, ELDA, compared to aScr-pep", "method_in_brief": "as §2"}, "HCC70": {"test_system": "HCC70", "test": "Tumorsphere-initiation frequency, extreme limiting-dilution assay", "assay_type": "cell-based", "conditions": "HCC70, ELDA, compared to aScr-pep", "method_in_brief": "as §2"}, "[6]": {"test_system": "MDA-MB-231 luciferase-expressing tumors", "assay_type": "in vivo, NSG mice", "conditions": "endpoint tumors", "method_in_brief": "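MDA-MB-231 cells were made luciferase-expressing by lentivirus and puromycin-selected. 1×10⁶ cells went into the right subcutaneous flank of 6-week-old female NSG mice. At palpability, mice were randomized to 50 μl intratumoral 0.1 mM peptide or vehicle (1% DMSO) every other day for 20 days. Weekly IVIS: D-luciferin 150 mg/kg IP under isoflurane, total flux. Excised tumors were fixed 3 days in 4% PFA, then sectioned and stained (H&E: 7–8 mice/group; IF: 3–4 mice/group, 3 images/mouse). One-way ANOVA.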"}, "MDA-MB-231": {"test_system": "MDA-MB-231", "test": "Tumorsphere-initiation frequency, extreme limiting-dilution assay", "assay_type": "cell-based", "conditions": "MDA-MB-231, ELDA, compared to aScr-pep", "method_in_brief": "as §2"}, "[7]": {"conditions": "SPR, 25°C, 1% DMSO/1x PBS-P+, 1:1 Langmuir, range given in words"}, "[8]": {"conditions": "MDA-MB-231, 10 μM, 7 day treatment, compared to aScr-pep"}, "[9]": {"conditions": "immunofluorescence, 3–4 mice per group"}}, "note": "Ends that are not written are not given here."}
{"substance": "Cx26 cytosolic tail: peptide fragment of the Cx26 cytosolic (C-terminal) tail, 11 amino acids (RYCSGKSKKPV-NH2)", "values": [{"measurement": "dissociation constant (KD) with NANOG", "setting": "NANOG; [7]", "result": "nanomolar"}, {"measurement": "expression of NANOG target genes (FABP5, POSTN, NRP2, PIN1, TAGLN)", "setting": "MDA-MB-231 cells [1]", "result": "no significant differences"}, {"measurement": "expression of epithelial cell markers cytokeratin 18 and 19 (KRT18 and KRT19)", "setting": "MDA-MB-231 cells [1]", "result": "no significant differences"}, {"measurement": "dissociation constant (KD) with FAK", "setting": "FAK; [7]", "result": "micromolar"}]}
{"substance": "RYCSG", "values": [{"measurement": "binding to NANOG by SPR (result in words)", "setting": "NANOG", "result": "sufficient for binding"}, {"measurement": "binding to FAK by SPR (result in words)", "setting": "FAK", "result": "sufficient for binding"}]}
{"substance": "aCx26-pep: peptide containing the Cx26 cytosolic tail sequence tagged with an antennapedia (Antp) leader sequence (RQIKIWFQNRRMKWKKRYCSGKSKKPV-NH2)", "values": [{"measurement": "cell proliferation (CellTiter-Glo)", "setting": "MDA-MB-231 cells [2]", "result": "not significantly affected"}, {"measurement": "tumorsphere frequency", "setting": "MCF7", "result": "no significant difference"}, {"measurement": "NANOG target gene expression", "setting": "[3]", "result": "did not significantly change"}, {"measurement": "cytokeratin gene expression", "setting": "[3]", "result": "did not significantly change"}, {"measurement": "binding to NANOG by SPR (result in words)", "setting": "NANOG", "result": "did not significantly alter"}, {"measurement": "FAK level in the nuclear fraction", "setting": "HCC70 cells [4]", "result": "dramatic decreases"}, {"measurement": "NANOG level in the nuclear fraction", "setting": "HCC70 cells [4]", "result": "dramatic decreases"}, {"measurement": "Oct4 mRNA levels", "setting": "HCC70 cells [5]", "result": "significant decrease"}, {"measurement": "Sox2 levels", "setting": "HCC70 cells [5]", "result": "did not observe a change"}, {"measurement": "tumorsphere frequency", "setting": "MDA-MB-468", "result": "significantly decreased"}, {"measurement": "Oct4 mRNA levels", "setting": "MDA-MB-231 cells [1]; [8]", "result": "significant decrease"}, {"measurement": "Sox2 levels", "setting": "MDA-MB-231 cells [1]; [8]", "result": "did not observe a change"}, {"measurement": "expression of NANOG target genes (FABP5, POSTN, NRP2, PIN1, TAGLN)", "setting": "MDA-MB-231 cells [1]", "result": "significantly decreased"}, {"measurement": "expression of epithelial cell markers cytokeratin 18 and 19 (KRT18 and KRT19)", "setting": "MDA-MB-231 cells [1]", "result": "significantly increased"}, {"measurement": "tumorsphere frequency", "setting": "HCC70", "result": "significantly decreased"}, {"measurement": "Ki67 staining (proliferation marker)", "setting": "[6]; [9]", "result": "decreased"}, {"measurement": "cleaved caspase 3 staining", "setting": "[6]; [9]", "result": "increased"}, {"measurement": "vimentin staining (EMT marker)", "setting": "[6]; [9]", "result": "decreased"}, {"measurement": "percent tumor viability (H&E)", "setting": "[6]; vs vehicle or aScr-pep, 7–8 mice per group", "result": "significantly decreased"}, {"measurement": "tumorsphere frequency", "setting": "MDA-MB-231", "result": "significantly decreased"}, {"measurement": "binding to FAK by SPR (result in words)", "setting": "FAK", "result": "did not significantly alter"}]}
